From PubChem BioAssay AID504382 (The Scripps Research Institute Molecular Screening Center, 2011) come the findings set out here.

The whole screen tested about 2,500 compounds, of which about 460 (18%) were called active. Not all results are given here. A number with no mark means an inactive call.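 The calls were made as follows: active = mean activation above a cutoff of low control average plus 3 SD from the earlier screen (cut at about 12% in these data); inactive = the rest.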

A short description of this assay: compound fluorescence interference without thin filaments, confirmation, artefact control for cardiac RTF calcium sensitizer project, biochemical (AID 504382). To be noted: IANBD fluorescence interference counterscreen, buffer, EC20 Ca2+; at 7.2 µM; hits give high values; scaled: EC20 calcium 0, EC100 calcium 100. The method, boiled down:
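Also added: EC20 calcium, 0.472 mM; dosing: single nominal 7.2 µM compound dose, 0.7% DMSO final; timing: 15 min, 25 °C; detection: fluorescence intensity, excitation 480 nm, emission 540 nm; replicates: each compound tested in triplicate wells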
Background: The purpose of a counterscreen is to sort out artefacts and off-target activity.
Turning to `CN(C)c1ccc(/C=C/c2nc3ccccc3c(=O)n2-c2ccc(C(=O)O)cc2)cc1`, the fluorescence artifact activation was 0.13%.
Regarding `CCN1C(=O)/C(=C/N2CCc3ccccc32)SC1=S`, the fluorescence artifact activation is 12.6% (active).
As for `CN1CCN(C(=O)c2cc3ccccc3[nH]2)CC1`, the fluorescence artifact activation was -0.01%.
For the compound `O=C1NC2=C(C(=O)CCC2)C(c2ccccc2Cl)N1` (stereo not drawn), the fluorescence artifact activation was 0.2%.
As for `Cc1ccccc1-n1c(SCc2c(C)noc2C)nnc1-c1cccnc1`, the fluorescence artifact activation was 0.05%.
For `COc1ccc(CN2CNc3c(c(=O)n(C)c(=O)n3C)C2)cc1`, the fluorescence artifact activation is 6.35%.
As for `O=C(CCSc1ccccc1)N1CCN(C(=O)c2ccco2)CC1`, the fluorescence artifact activation was 25.9% (active).
The same measure for `CCn1c(=O)c(C(=O)CN2CCCc3ccccc32)c(N)n(Cc2ccccc2)c1=O`: 15.2% (active); for `CCN1C(=O)/C(=C/C=C2\N(CC)c3cc(S(=O)(=O)N(C)C)ccc3N2c2ccccc2)SC1=S`: 0.15%; for `NC(=O)NNC1=Nc2cccc3cccc1c23`: 1.01%.
For `O=C(COC(=O)/C=C/c1ccccc1[N+](=O)[O-])NNC(=O)c1ccc(F)cc1` the value was 0.09%; for `CN(C)c1ccc(/C=C/C(=O)c2c(O)c3ccccc3oc2=O)cc1`, 1.4%.
With `N#C/C(=C(/O)COC(=O)COc1ccc(Cl)cc1)c1nc2ccccc2[nH]1`, the fluorescence artifact activation was 0%.
For the compound `CSc1ccc(C2C(C(=O)c3ccco3)=C(O)C(=O)N2c2nnc(SC)s2)cc1` (stereo not drawn), the fluorescence artifact activation was 7.57%.
Consider `Cc1occc1C(=O)N=Nc1c(O)n(C)c2ccccc12`, for which the fluorescence artifact activation was 2.27%.
Regarding `CC1=NN(C(=O)c2ccccc2-n2cccc2)C(O)(C(F)(F)F)C1` (stereo not drawn), the fluorescence artifact activation was 0.1%.
`O=C1CC(/C=C/c2ccco2)=Nc2ccccc2N1`: the fluorescence artifact activation was 0.39%.
Take `O=C(NCc1ccco1)c1cccc2c1C(=O)c1ccc(N3CCCC3)cc1S2(=O)=O`: the fluorescence artifact activation was 0.41%.
`CCn1c(O)c(/C=N/N=C/c2ccc(OC)cc2)c2cc(C3=NNC(=O)CC3)ccc21`: the fluorescence artifact activation is 5.84%.
For the compound `Cc1c(O)ccc(/C(Cc2ccc3ccccc3n2)=N\N)c1O`, the fluorescence artifact activation was -0.02%.
As for `N#C/C(=C\c1ccccn1)c1nc2ccccc2s1`, the fluorescence artifact activation is 0.06%.
For the compound `CN(C)c1ccc(/C=C2\CCC/C(=C\c3ccccc3)C2=O)cc1`, the fluorescence artifact activation was 0.02%.
As for `O=C(NCc1ccco1)C1CC(c2c(Cl)cccc2Cl)=NO1` (stereo not drawn), the fluorescence artifact activation was -0.09%.
On to `CC1CN(c2ccc(NS(=O)(=O)c3ccccc3)cc2C(=O)O)CC(C)O1` (stereo not drawn), for which the fluorescence artifact activation was 31.9% (active).
The same measure for `Cc1[nH]c(=O)c(C#N)c(C)c1Cl`: 0.06%.
As to `COc1ccc2c(c1)c(/C=C/c1cc[n+](C)cc1)cn2C`, the fluorescence artifact activation is 0.08%.
Regarding `COc1cccc(OCCCn2cc(/C=C3/C(=N)N4C=C(C)SC4=NC3=O)c3ccccc32)c1`, the fluorescence artifact activation is 0.05%.
Turning to `CC(NC(=O)CN1CCC(C(N)=O)CC1)c1ccccc1` (stereo not drawn), the fluorescence artifact activation is -0.04%.
Consider `COc1c(Cl)ccc(Cl)c1C(=O)NCc1ccco1`, for which the fluorescence artifact activation was 0.03%.
The same measure for `Cc1cc(C(=O)NNC(=S)Nc2ccccc2C)cs1`: 1.65%; for `COc1ccccc1N1C(C)=CC(=C(C#N)c2nc3ccccc3s2)C=C1C`: 0.18%; for `CN1CCc2c(sc3c2C(=O)NC(c2ccco2)N3)C1` (stereo not drawn): 0.18%.
For the compound `COc1cc(C(=O)Oc2ccccc2/C=N/NC(=O)c2ccc(Cl)cc2)cc(OC)c1OC`, the fluorescence artifact activation was 11.5%.
With `COc1ccc(NC(=O)/C(C#N)=C\c2ccc(N3CCOCC3)o2)cc1`, the fluorescence artifact activation is 8.28%.
Consider `CN(C)c1ccc(/C=C2\NC(=S)N(Cc3ccccc3)C2=O)cc1`, for which the fluorescence artifact activation is 91.1% (active).
For `COC(=O)c1cc(N2CCN(C)CC2)nc2ccccc12` the value was 0.05%; for `CN1CC=C2C(C#N)=C(N)C(C#N)(C#N)C(Cc3ccccc3)C2C1` (stereo not drawn), 0.22%; for `Cc1c(C(=O)NCc2ccc3c(c2)cc(C)n3C)cccc1[N+](=O)[O-]`, 0.13%.
For `COC(=O)CCCCCN1C(=O)/C(=C\c2ccncc2)SC1=S` the value was -0.01%; for `COc1ccccc1Nc1ncc(C(=O)N2CCC(C(N)=O)CC2)c2ccccc12`, -0.02%.
For `Cc1cc(=O)n2nc(N3CCCC3C(=O)Nc3ccc(C(C)C)cc3)sc2n1` (stereo not drawn) the value was 166% (active).
Turning to `Cc1ccc(/C=C/c2ccc(N(C)C)cc2)[n+](C)c1`, the fluorescence artifact activation is 1.46%.
Turning to `COc1cc(OC)c(C(=O)NC2CCCCCC2)cc1OC`, the fluorescence artifact activation was -0.01%.
With `COc1cc(OC)cc(C(=O)N(Cc2ccco2)c2c(N)n(Cc3ccccc3)c(=O)[nH]c2=O)c1`, the fluorescence artifact activation was 0.01%.
As to `CCn1c(CNc2ccc(C(=O)O)cc2)nc2ccccc21`, the fluorescence artifact activation is -0.08%.
Take `CCN(CC)c1ccc(/C=c2/sc3nnc(-c4ccccc4C)n3c2=O)cc1`: the fluorescence artifact activation is 0.53%.
Consider `Cc1[nH]c(C)c(S(=O)(=O)N2c3ccccc3CC2C)c1C(=O)N1CCCCC1` (stereo not drawn), for which the fluorescence artifact activation is 43.6% (active).
With `COc1ccccc1NS(=O)(=O)c1cc([N+](=O)[O-])ccc1N/N=C/c1c(C)[nH]c2ccccc12`, the fluorescence artifact activation was 4.83%.
Take `CC(=O)Nc1ccc(Nc2cc(N(C)C)c3nonc3c2[N+](=O)[O-])cc1`: the fluorescence artifact activation was 33.2% (active).
The same measure for `CN1C2CCC1/C(=C/c1cccn1C)C(=O)/C2=C\c1cccn1C`: 0.09%; for `C=C1CCN([C@@H](Cc2ccccc2)C(=O)O)S(=O)(=O)c2ccccc21`: 4.75%; for `Cc1ccc(S(=O)(=O)/N=C2/NC(=O)/C(=C/c3cc([N+](=O)[O-])ccc3O)S2)cc1`: 1.59%.
Consider `N#CC1CC(c2ccc([N+](=O)[O-])cc2)=NN1c1ccc([N+](=O)[O-])cc1` (stereo not drawn), for which the fluorescence artifact activation was 0.52%.
On to `C=CCN1C(=O)c2cccc3c(N4CCCCC4)ccc(c23)C1=O`, for which the fluorescence artifact activation is 2.88%.
For `COc1cc(OC)c(OC)cc1/C=C1\Oc2cc(OCC(=O)N3Cc4ccccc4C[C@H]3C(=O)O)ccc2C1=O`, the fluorescence artifact activation is -0.01%.
`Cc1cccc(C)c1NC(=O)CN(C1CCCCC1)S(C)(=O)=O`: the fluorescence artifact activation was 0.02%.
As for `CC(C)(C)c1cc[n+](-c2[nH]c(=O)sc2/C=N/NC([S-])=Nc2ccccc2)cc1`, the fluorescence artifact activation is 1.92%.
The same measure for `Cc1nn(C)c(NC(=O)c2ccccc2Cl)c1Cl`: 18.7% (active); for `COc1ccc2[nH]c(C)c(CCN(Cc3cccs3)C(=S)Nc3ccc(F)cc3)c2c1`: 1.01%.
For `CN(C)c1ccc(/C=C/C(=O)c2cccc(Br)c2)cc1` the value was 0.06%; for `O=c1c2ccccc2nc2n1CCCN2`, 2.97%.
In the case of `CC1CN/C(=C\C(=O)c2ccc(Br)cc2)C(=O)N1` (stereo not drawn), the fluorescence artifact activation is -0.09%.
As to `C=CCN(C(=O)CNS(=O)(=O)c1ccccc1)C(C(=O)NCCOC)c1ccncc1` (stereo not drawn), the fluorescence artifact activation is 0.23%.
For `CCOc1ccc(NC(=S)c2ccncc2)cc1`, the fluorescence artifact activation is 0.07%.
In the case of `Cc1ccc(N=C2NC(=O)/C(=C/c3cccnc3)S2)cc1C`, the fluorescence artifact activation is 0.55%.
As to `CC1(C)NC(=O)N(CCCCOc2ccc(Cl)cc2)C1=O`, the fluorescence artifact activation is 0.28%.
For the compound `COc1ccc(N2C(N)=NC(N)=NC2(C)C)cc1`, the fluorescence artifact activation is -0.01%.
Turning to `Cc1nn(Cc2c(F)c(F)c(F)c(F)c2F)c(C)c1NC(=O)c1nn(C)c(C)c1Br`, the fluorescence artifact activation is 0.14%.
For `Cc1cccc(Nc2c([N+](=O)[O-])c(=O)oc3ccccc23)c1` the value was 7.76%; for `Cn1cc(Cl)c(-c2nc3ccccc3[nH]2)n1`, 2.42%; for `CC1=N/C(=C/c2ccc([N+](=O)[O-])cc2)C(=O)N1c1ccc(Cl)cc1Cl`, 0.01%.
With `CCC(=Cc1ccccc1OC)c1ccncc1`, the fluorescence artifact activation is 3.06%.
For `CC(C)(C)C(=O)c1sc2nc(-c3cccs3)cc(C(F)(F)F)c2c1N`, the fluorescence artifact activation is 0.13%.
Turning to `O=C(CSc1n[nH]c(-c2cccs2)n1)N1CCOCC1`, the fluorescence artifact activation was -0.05%.
On to `Cc1nc2oc(C(=O)c3ccccc3)c(N)c2c2c1COC(C)(C)C2`, for which the fluorescence artifact activation is 233% (active).
Take `O=C(NCc1ccco1)c1cc(-c2cccc(Cl)c2)on1`: the fluorescence artifact activation was 0.3%.
As for `CCCCOc1[nH]c2nc(-c3ccco3)n(Cc3ccco3)c(=N)c2c1C#N`, the fluorescence artifact activation is 0.23%.
Consider `O=C(CC1C(=O)N(c2ccc(Cl)cc2)C(=S)N1CCc1ccncc1)Nc1ccc(F)cc1` (stereo not drawn), for which the fluorescence artifact activation is -0.02%.
`Cc1ccc(-n2nc(C)c(=O)c(-c3ccccc3)c2NC(=O)c2cccs2)cc1`: the fluorescence artifact activation was 1.25%.
On to `COC(=O)C1=C(C(=O)c2ccc(C)cc2)C(c2ccc(OC)c(OC)c2)n2nnnc2N1` (stereo not drawn), for which the fluorescence artifact activation is 0%.
Regarding `O=C(Nc1ccccc1)NC1CS(=O)(=O)CC1O` (stereo not drawn), the fluorescence artifact activation is 32.8% (active).
`O=C1S/C(=C/c2ccc(N3CCOCC3)o2)C(=O)N1Cc1ccc(F)cc1`: the fluorescence artifact activation is 16.8% (active).
The same measure for `COc1cccc2c1C(=O)c1c(O)c3c(c(O)c1C2=O)CC(O)(C(C)=NNC(=O)c1ccc(Cl)c(Cl)c1)CC3OC1CC(N)C(O)C(C)O1` (stereo not drawn): 0.12%; for `O=C(O)CCC(=O)NNC(=O)c1ccc(-c2ccccc2)cc1`: 49% (active).
Turning to `CCN(CC)c1ccc2cc(NC(=O)CCC(=O)O)c(=O)oc2c1`, the fluorescence artifact activation was 0.3%.
For `COc1ccccc1NC(=O)COC(=O)c1cnc(C)cn1`, the fluorescence artifact activation is 14.7% (active).
As to `CCOc1ccc(-c2ncncc2-c2ccccc2OC)c(O)c1`, the fluorescence artifact activation is 0.08%.
Take `COc1ccc(/C=C/c2nc3sc4c(c3c(=O)o2)CCC4)cc1`: the fluorescence artifact activation was 121% (active).
As to `COC(=O)c1cc(NC(=O)c2ccccc2)c(=O)oc1/C=C/Nc1ccc(Oc2ccccc2)cc1`, the fluorescence artifact activation is 18.6% (active).
For `CN(C)/C=C1\SC(=S)N(c2ccc(Br)cc2)C1=O`, the fluorescence artifact activation is 43.8% (active).
For the compound `COc1cc(C(=O)NCc2nnc(SCC(=O)Nc3ccc4c(c3)OCO4)o2)cc(OC)c1OC`, the fluorescence artifact activation is 35.2% (active).
For `COc1ccccc1N=Cc1c(C)c(C#N)c2[nH]c3ccccc3n2c1=O`, the fluorescence artifact activation is -0.03%.
As to `CN(C)c1ccc(/C=C(\C#N)C(=O)c2ccccc2)cc1`, the fluorescence artifact activation is 0.22%.
